This note sets out measurements from ChEMBL document CHEMBL3259610, “Liver S9 Fraction-Derived Metabolites of Curcumin Analogue UBS109” (ACS Med Chem Lett, 2014).

The source made the active and inactive calls. No cut-off for these calls is given here.

Series [1] in a line: Elimination half life in ND4 Swiss Webster mouse at 12.5 to 25 mg/kg, ip. The series is classed as ADME, organism-based. Set-up: dose 12.5-25 mg/kg, route intraperitoneal. As to conditions: in vivo, read-out: beta t1/2.
For another series, the system named is MDA-MB-231. The experiment in a line: Growth inhibition of human MDA-MB-231 cells after 48 hrs by neutral red dye-based assay. The series is classed as functional. As to conditions: MDA-MB-231, 48 h. In short, it runs like this:
(§1)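 TU212 (head and neck SCC) and MDA-MB-231 (breast adenocarcinoma) cells were exposed to compounds at 5 and 10 μM with DMSO below 0.1%. Viability was read by neutral red uptake. Error bars are standard error of the mean, and significance was tested by two-tailed t test.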

A short description of series [2]: Drug level in human liver S9 fraction treated with UBS109 at 1 uM using 1% DMSO measured at 60 mins by LC/MS-MS analysis in presence of NADPH. In kind it is ADME, subcellular. As to conditions: s9, 1 h. In short, it runs like this: (§2)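 Compound was incubated in pooled liver S9 fractions (mouse, cynomolgus monkey, human), mostly with NADPH and in 1% DMSO. Human S9 was also run without NADPH, and at 0.2% DMSO. Parent loss and metabolite formation were followed over time by LC–MS/MS, and half-life was derived from parent depletion.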

The nature of series [3]: Growth inhibition of human TU212 cells after 48 hrs by neutral red dye uptake assay. In kind it is functional. As to conditions: TU212, 48 h. In short, it runs like this:
as §1

A further series relates to Liver. Kind of series: Drug level in human liver S9 fraction treated with UBS109 at 1 uM using 1% DMSO measured after 1 hr by LC/MS-MS analysis in absence of NADPH. The series is classed as ADME. As to conditions: s9, 1 h. In short, it runs like this: as §2
Series [4] can be described thus: Drug level in cynomolgus monkey whole blood treated with UBS109 at 1 uM after 2 hrs by LC/MS-MS analysis. In kind it is ADME, tissue-based, Macaca fascicularis.
In series [5] the test system is Blood. Kind of series: Drug level in human whole blood treated with UBS109 at 1 uM after 2 hrs by LC/MS-MS analysis. In kind it is ADME, tissue-based.
A short description of series [6]: Drug level in CD1 mouse liver S9 fraction treated with UBS109 at 1 uM using 1% DMSO measured after 60 mins by LC/MS-MS analysis in presence of NADPH. The series is classed as ADME, subcellular. As to conditions: s9, 1 h. In short, it runs like this:
as §2

Series [7] is described as follows: Drug level in Beagle dog whole blood treated with UBS109 at 1 uM after 2 hrs by LC/MS-MS analysis. The series is classed as ADME, tissue-based, Canis lupus familiaris.
A short description of series [8]: Elimination half life in mouse. In kind it is ADME, organism-based. As to conditions: in vivo, read-out: beta t1/2 (converted).
Series [9] can be described thus: Half life in CD1 mouse liver S9 fraction at 1 uM using 1% DMSO. The series is classed as ADME, subcellular. In short, it runs like this: as §2
The nature of series [10]: Metabolic stability in human liver S9 fraction assessed as remaining compound level at 2 uM using 0.2% DMSO measured after 1 hr by LC/MS-MS analysis in absence of NADPH. In kind it is ADME. As to conditions: read-out: Stability. In short, it runs like this: as §2
A short description of series [11]: Drug metabolism in human liver S9 fraction assessed as (E)-1-methyl-3-(2-pyridinylmethyl)-5-(2-pyridinylmethylidene)-4-piperidone formation at 1 uM using 1% DMSO measured at 60 mins by LC/MS-MS analysis in presence of NADPH. The series is classed as ADME, subcellular. As to conditions: s9, 1 h. In short, it runs like this:
as §2

The nature of series [12]: Drug metabolism in human liver S9 fraction assessed as (E)-1-methyl-3-(2-pyridinylmethyl)-5-(2-pyridinylmethylidene)-4-piperidone formation at 1 uM using 1% DMSO measured after 1 hr by LC/MS-MS analysis in absence of NADPH. In kind it is ADME. As to conditions: s9, 1 h. In short, it runs like this: as §2
Series [13] in a line: Drug metabolism in human liver S9 fraction assessed as (E)-1-methyl-3,5-bis(2-pyridinylmethylidene)-4-hydroxypiperidine formation at 1 uM using 1% DMSO measured at 60 mins by LC/MS-MS analysis in presence of NADPH. As to conditions: s9, 1 h. The series is classed as ADME, subcellular. In short, it runs like this:
as §2

Series [14] is described as follows: Drug metabolism in Sprague-Dawley rat liver S9 fraction at 1 uM using 1% DMSO measured after 60 mins by LC/MS-MS analysis in presence of NADPH. In kind it is ADME, subcellular. As to conditions: s9, 1 h.
The nature of series [15]: Plasma protein binding in mouse. In kind it is ADME, organism-based. As to conditions: read-out: PPB (converted).
A short description of series [16]: Drug metabolism in cynomolgus monkey whole blood assessed as (E)-1-methyl-3-(2-pyridinylmethyl)-5-(2-pyridinylmethylidene)-4-piperidone formation at 1 uM after 2 hrs by LC/MS-MS analysis. The series is classed as ADME, tissue-based, Macaca fascicularis.
The nature of series [17]: Drug metabolism in CD1 mouse liver S9 fraction assessed as (E)-1-methyl-3-(2-pyridinylmethyl)-5-(2-pyridinylmethylidene)-4-piperidone formation at 1 uM using 1% DMSO measured at 60 mins by LC/MS-MS analysis in presence of NADPH. In kind it is ADME, subcellular. As to conditions: s9, 1 h. In short, it runs like this:
as §2

Series [18] in a line: Half life in human liver S9 fraction at 2 uM using 0.2% DMSO in presence of NADPH. The series is classed as ADME, subcellular. In short, it runs like this:
as §2

Series [19] in a line: Metabolic stability in human liver S9 fraction assessed as remaining compound level at 2 uM using 0.2% DMSO measured after 1 hr by LC/MS-MS analysis in presence of NADPH. In kind it is ADME, subcellular. As to conditions: read-out: Stability. In short, it runs like this:
as §2

Series [20] can be described thus: Drug metabolism in Beagle dog whole blood assessed as (E)-1-methyl-3-(2-pyridinylmethyl)-5-(2-pyridinylmethylidene)-4-piperidone formation at 1 uM after 2 hrs by LC/MS-MS analysis. The series is classed as ADME, tissue-based, Canis lupus familiaris.
The nature of series [21]: Drug metabolism in human liver S9 fraction assessed as (E)-1-methyl-3,5-bis(2-pyridinylmethylidene)-4-hydroxypiperidine formation at 1 uM using 1% DMSO measured after 1 hr by LC/MS-MS analysis in absence of NADPH. The series is classed as ADME. As to conditions: s9, 1 h. In short, it runs like this: as §2
In series [22] the test system is Blood. Kind of series: Drug metabolism in human whole blood assessed as (E)-1-methyl-3-(2-pyridinylmethyl)-5-(2-pyridinylmethylidene)-4-piperidone formation at 1 uM after 2 hrs by LC/MS-MS analysis. In kind it is ADME, tissue-based.
Series [23] can be described thus: Half life in human liver S9 fraction at 2 uM in absence of NADPH.
Series [24] in a line: Half life in cynomolgus monkey liver S9 fraction at 1 uM using 1% DMSO. In kind it is ADME, subcellular, Macaca fascicularis. In short, it runs like this:
as §2

Another series concerns TU212. Kind of series: Cytotoxicity against human TU212 cells assessed as cell viability at 5 to 10 uM after 48 hrs by neutral red dye uptake assay. In kind it is functional, cell-based. In short, it runs like this:
as §1

On to `O=C1/C(=C/c2ccccn2)CNC/C1=C\c1ccccn1`, for which, in series [1], the half-life is at most 1 min.
As for `CN1C/C(=C\c2ccccn2)C(O)/C(=C/c2ccccn2)C1` (configuration not stated), the GI50 (in the series with MDA-MB-231; in series [3]) was over 10 µM in each case. In addition, the Drug metabolism entry (in series [2]; with Liver) was “metabolite_detected” throughout.
Take `CN1C/C(=C\c2ccccn2)C(=O)C(Cc2ccccn2)C1` (configuration not stated): the values for the GI50 (with MDA-MB-231; in series [3]) were over 5 µM and over 10 µM, respectively. In addition, the Drug metabolism entry (in series [2]; in series [4]; in the series with Blood [5]; in series [6]; in the series on Liver; in series [7]) was “metabolite_detected” throughout.
For `O=C1/C(=C/c2ccccc2F)CNC/C1=C\c1ccccc1F`, the half-life in [8] is 60 min.
Consider `CN1C/C(=C\c2ccccn2)C(=O)/C(=C/c2ccccn2)C1`, for which the values for the half-life at 1 µM in series [9] and in series [24] were 38 min and 8 min, respectively. Also, the figures for the remaining at 1 h, 2 µM in series [10] and in [19] were 27.6% and 4.1%, respectively. For the same molecule, the Drug metabolism result in series [11], in series [12], in [13], in [14], in series [16] and in series [17] was “metabolite_detected” throughout. The Drug metabolism result (in series [20]; in series [21]; in the series on Blood [22]) was “metabolite_detected” in each case. Further, the fraction unbound in [15] was 0.06. For the same molecule, the half-life at 2 µM turned out to be 9 min in [18] and 18 min in [23]. For the same molecule, the half-life in series [8] is 240 min. In addition, the result in the series on TU212 was Active.

Usually GI50 stands for the concentration that inhibits growth by half.
